Measured values: ChEMBL document CHEMBL3992538, “Hybrids of thienopyrimidinones and thiouracils as anti-tubercular agents: SAR and docking studies” (Eur J Med Chem, 2017)
≈ marks a conversion by molar mass, not a printed value.

Legend:
[1] = system: Mycobacterium tuberculosis; test: Antitubercular activity against dormant stage of Mycobacterium tuberculosis H37Ra ATCC 25177 after 12 days by XTT reduction menadione assay; assay type: functional; conditions: H37Ra ATCC 25177, 288 h
Method in brief: (§1)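 M. tuberculosis H37Ra (ATCC 25177), grown to log phase (OD 1.0) in M. pheli medium from -70°C stock, subcultured once before inoculation. Incubation 8 days (active) or 12 days (dormant). XRMA read-out as absorbance at 470 nm.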

[2] = Selectivity index, ratio of GI50 for human A549 cells to MIC for active stage of Mycobacterium tuberculosis H37Ra ATCC 25177; assay type: toxicity; conditions: read-out: Selectivity Index
Method in brief: (§2)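 Selectivity index is the cytotoxic GI50 against the named human cell line divided by the antimycobacterial value. Activity counted as specific when SI >10.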

[3] = Cytotoxicity against human THP1 cells assessed as growth inhibition by MTT assay; assay type: cell-based; conditions: THP-1 cells
Method in brief: (§3)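 MTT assay in duplicate on THP-1 leukaemia, A549 lung adenocarcinoma, PANC-1 pancreatic adenocarcinoma and HeLa cervical carcinoma cells, all obtained from ECCC.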

[4] = Cytotoxicity against human PANC1 cells assessed as growth inhibition by MTT assay; assay type: cell-based; conditions: PANC-1 cells; method in brief: as §3
[5] = Cytotoxicity against human A549 cells assessed as growth inhibition by MTT assay; assay type: cell-based; method in brief: as §3
[6] = Selectivity index, ratio of GI50 for human A549 cells to MIC for active stage of Mycobacterium tuberculosis H37Ra ATCC 25177 infected in human THP1 cells; assay type: toxicity, cell-based; conditions: read-out: Selectivity Index; method in brief: as §2
[7] = Selectivity index, ratio of GI50 for human HeLa cells to MIC for active stage of Mycobacterium tuberculosis H37Ra ATCC 25177; assay type: toxicity, cell-based; conditions: read-out: Selectivity Index; method in brief: as §2
[8] = Selectivity index, ratio of GI50 for human PANC1 cells to MIC for active stage of Mycobacterium tuberculosis H37Ra ATCC 25177; assay type: toxicity; conditions: PANC-1 cells, read-out: Selectivity Index; method in brief: as §2
[9] = Selectivity index, ratio of GI50 for human A549 cells to MIC for dormant stage of Mycobacterium tuberculosis H37Ra ATCC 25177 infected in human THP1 cells; assay type: toxicity, cell-based; conditions: read-out: Selectivity Index; method in brief: as §2
[10] = Selectivity index, ratio of GI50 for human PANC1 cells to MIC for dormant stage of Mycobacterium tuberculosis H37Ra ATCC 25177; assay type: toxicity; conditions: PANC-1 cells, read-out: Selectivity Index; method in brief: as §2
[11] = system: Mycobacterium tuberculosis; test: Antitubercular activity against active stage of Mycobacterium tuberculosis H37Ra ATCC 25177 after 8 days by XTT reduction menadione assay; assay type: functional; conditions: H37Ra ATCC 25177, 192 h; method in brief: as §1
[12] = Selectivity index, ratio of GI50 for human A549 cells to MIC for dormant stage of Mycobacterium tuberculosis H37Ra ATCC 25177; assay type: toxicity; conditions: read-out: Selectivity Index; method in brief: as §2
[13] = Selectivity index, ratio of GI50 for human PANC1 cells to MIC for dormant stage of Mycobacterium tuberculosis H37Ra ATCC 25177 infected in human THP1 cells; assay type: toxicity, cell-based; conditions: PANC-1 cells, read-out: Selectivity Index; method in brief: as §2
[14] = system: Mycobacterium tuberculosis; test: Antitubercular activity against dormant stage of Mycobacterium tuberculosis H37Ra ATCC 25177 infected in human THP1 cells after 12 days by nitrate reductase assay; assay type: functional; conditions: H37Ra ATCC 25177, 288 h
Method in brief: (§4)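 Ex vivo test of H37Ra in THP-1 cells by nitrate reductase assay, absorbance read at 540 nm. Active stage incubated 8 days and dormant stage 12 days. H37Ra (ATCC 25177) grown in M. pheli medium to OD 1.0 and subcultured once from -70°C stock.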

[15] = Cytotoxicity against human HeLa cells assessed as growth inhibition by MTT assay; assay type: cell-based; method in brief: as §3
[16] = Selectivity index, ratio of GI50 for human HeLa cells to MIC for dormant stage of Mycobacterium tuberculosis H37Ra ATCC 25177 infected in human THP1 cells; assay type: toxicity, cell-based; conditions: read-out: Selectivity Index; method in brief: as §2
[17] = Selectivity index, ratio of GI50 for human HeLa cells to MIC for dormant stage of Mycobacterium tuberculosis H37Ra ATCC 25177; assay type: toxicity, cell-based; conditions: read-out: Selectivity Index; method in brief: as §2
[18] = Selectivity index, ratio of GI50 for human HeLa cells to MIC for active stage of Mycobacterium tuberculosis H37Ra ATCC 25177 infected in human THP1 cells; assay type: toxicity, cell-based; conditions: read-out: Selectivity Index; method in brief: as §2
[19] = system: Mycobacterium tuberculosis; test: Antitubercular activity against active stage of Mycobacterium tuberculosis H37Ra ATCC 25177 infected in human THP1 cells after 8 days by nitrate reductase assay; assay type: functional; conditions: H37Ra ATCC 25177, 192 h; method in brief: as §4
[20] = Selectivity index, ratio of GI50 for human PANC1 cells to MIC for active stage of Mycobacterium tuberculosis H37Ra ATCC 25177 infected in human THP1 cells; assay type: toxicity, cell-based; conditions: PANC-1 cells, read-out: Selectivity Index; method in brief: as §2

SMILES | MIC [1] | selectivity ratio [2] | GI50 [3] | GI50 [4] | GI50 [5] | selectivity ratio [6] | selectivity ratio [7] | selectivity ratio [8] | selectivity ratio [9] | selectivity ratio [10] | MIC [11] | selectivity ratio [12] | selectivity ratio [13] | MIC [14] | GI50 [15] | selectivity ratio [16] | selectivity ratio [17] | selectivity ratio [18] | MIC [19] | selectivity ratio [20]
CCCCCCc1cc2c(=O)n(CCSc3nc(-c4cc(OC)c(OC)c(OC)c4)c(C#N)c(=O)[nH]3)cnc2s1 | 19.1 µg/mL (≈ 32.8 µM) | 6 | 96.4 µg/mL (≈ 166 µM) | 36.5 µg/mL (≈ 62.7 µM) | 96.8 µg/mL (≈ 166 µM) | 6 | 5 | 2 | 5 | 2 | 15.6 µg/mL (≈ 26.8 µM) | 5 | 2 | 18.8 µg/mL (≈ 32.3 µM) | 76.3 µg/mL (≈ 131 µM) | 4 | 4 | 4 | 17.1 µg/mL (≈ 29.4 µM) | 2
CCCCCCCCCCCn1c(SCCCn2cnc3sc4c(c3c2=O)CCCC4)nc(-c2cc(OC)c(OC)c(OC)c2)c(C#N)c1=O | > 30 µg/mL | > 3 | > 100 µg/mL | > 100 µg/mL | > 100 µg/mL | > 3 | > 3 | > 3 | > 3 | > 3 | > 30 µg/mL | > 3 | > 3 | > 30 µg/mL | > 100 µg/mL | > 3 | > 3 | > 3 | > 30 µg/mL | > 3
CCCCCCCc1cc2c(=O)n(CCSc3nc(-c4cc(OC)c(OC)c(OC)c4)c(C#N)c(=O)[nH]3)cnc2s1 | 17.1 µg/mL (≈ 28.7 µM) | 7 | 88.1 µg/mL (≈ 148 µM) | 72.6 µg/mL (≈ 122 µM) | 79.7 µg/mL (≈ 134 µM) | 7 | 7 | 7 | 6 | 4 | 11.1 µg/mL (≈ 18.6 µM) | 5 | 5 | 13.6 µg/mL (≈ 22.8 µM) | 75.4 µg/mL (≈ 127 µM) | 6 | 4 | 7 | 11.1 µg/mL (≈ 18.6 µM) | 6
COc1cc(-c2[nH]c(=S)[nH]c(=O)c2C#N)cc(OC)c1OC | 17.3 µg/mL (≈ 54.2 µM) | > 3 | > 100 µg/mL | > 100 µg/mL | > 100 µg/mL | > 3 | 2 | > 3 | > 9 | > 6 | > 30 µg/mL | > 6 | > 9 | 11.3 µg/mL (≈ 35.4 µM) | 63.7 µg/mL (≈ 199 µM) | 6 | 4 | 2 | > 30 µg/mL | > 3
CCCCCCCCn1c(SCCCn2cnc3sc4c(c3c2=O)CCCC4)nc(-c2cc(OC)c(OC)c(OC)c2)c(C#N)c1=O | > 30 µg/mL | > 3 | > 100 µg/mL | > 100 µg/mL | > 100 µg/mL | > 3 | > 3 | > 3 | > 3 | > 3 | > 30 µg/mL | > 3 | > 3 | > 30 µg/mL | > 100 µg/mL | > 3 | > 3 | > 3 | > 30 µg/mL | > 3
Cc1ccc(-c2nc(S)nc(O)c2C#N)cc1 | > 30 µg/mL | 3 | 88.9 µg/mL (≈ 365 µM) | > 100 µg/mL | 86.7 µg/mL (≈ 356 µM) | < 3 | 2 | > 3 | 3 | > 3 | > 30 µg/mL | < 3 | > 3 | > 30 µg/mL | 67.6 µg/mL (≈ 278 µM) | 2 | 2 | 2 | > 30 µg/mL | > 3
